GALR2 ag = agonists of human galanin receptor 2 (GALR2) | GALR2-expressing cells, agonist activation read-out | 140,000 tested, 0.48% active | AID 803 | activation, % (concentration not given with the values); in the data active = activation above about 5%, passing the limit was not always enough;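 note: 0% = vehicle buffer wells and 100% = reference agonist at full effect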
Target sequence (O43603 whole entry, looked up): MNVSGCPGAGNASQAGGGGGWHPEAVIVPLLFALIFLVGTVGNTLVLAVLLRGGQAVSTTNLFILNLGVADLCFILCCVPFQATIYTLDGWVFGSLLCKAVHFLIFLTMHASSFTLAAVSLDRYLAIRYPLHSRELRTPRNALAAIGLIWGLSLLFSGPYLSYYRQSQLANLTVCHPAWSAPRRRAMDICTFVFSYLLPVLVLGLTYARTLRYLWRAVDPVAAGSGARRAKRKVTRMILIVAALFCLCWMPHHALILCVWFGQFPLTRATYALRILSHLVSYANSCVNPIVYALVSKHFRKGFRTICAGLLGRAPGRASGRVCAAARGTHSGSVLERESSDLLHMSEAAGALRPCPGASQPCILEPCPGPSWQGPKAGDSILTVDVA
Rev-RRE block = disrupts HIV-1 Rev binding to RRE RNA. P05866. Rev peptide-RRE RNA binding, FRET. inhibition, % at 8 µM. 97,000 tested, 0.79% active. AID 704;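 active = inhibition above the screen-wide mean plus 3 SD, cut at about 35% in these data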;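 note: 0% = median DMSO wells and 100% = median Neomycin B control wells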
Target sequence (P05866 whole entry, looked up): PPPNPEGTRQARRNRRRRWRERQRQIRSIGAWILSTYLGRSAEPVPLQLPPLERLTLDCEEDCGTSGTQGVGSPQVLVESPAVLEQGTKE
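Material: labelled RRE RNA duplex and labelled Rev peptide / Buffer or medium: HEPES pH 7.5 salt buffer with EDTA / Compound dosing: single point, 8 µM final nominal compound concentration / Benchmarks: DMSO low control, neomycin B high control / Timing: 5 min preincubation and 15 min binding, 25 °C / Technique: FRET fluorescence readout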
S1P2 agonist = activates the human S1P2 receptor | S1P2-expressing cell line, agonist reporter read-out | O95136 | AID 729 | 97,000 tested, 0.46% active | activation, % at 4.5 µM; in the data active = activation above about 16%;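 note: 0% = vehicle low control and 100% = maximal reference agonist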
GALR2 antag = GALR2 (human) receptor antagonism | O43603 | GALR2-expressing cells, antagonist mode | inhibition, % at 4 µM | 140,000 tested, 0.39% active; in the data active = inhibition above about 27%;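 note: cells stimulated with galanin 1-16 at roughly its EC80; 0% = agonist challenge control and 100% = basal control without agonist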
S1P2 antag = antagonists of human S1P2 receptor | O95136 | 97,000 tested, 0.21% active | AID 736 | inhibition, % at 5 µM | cell-based S1P2 antagonist assay, inhibition at 5 uM; in the data active = inhibition above about 45%;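 note: CRE beta-lactamase reporter cells expressing human S1P2 stimulated with S1P; 0% = agonist at EC80 alone and 100% = agonist plus reference antagonist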
EphB4 antag = blocks human EphB4 binding to ephrin-B2. P54760. EphB4 LBD / TNYL-RAW-Alexa532 peptide, fluorescence polarization. inhibition, % at 7 µM. 97,000 tested, 0.15% active;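 active = inhibition above the screen-wide mean inhibition plus 3 SD, cut at about 15% in these data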;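 note: 0% = DMSO wells and 100% = excess unlabeled TNYL-RAW peptide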
GALR2 agon conf = GALR2 (human) agonism confirmed; shares compounds with GALR2 ag; GALR2-expressing cells, agonist activation; activation, % at 5.6 µM; 460 tested, 10% active; AID 864; in the data active = activation above about 8.4%;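 note: 0% = buffer-only vehicle wells and 100% = full reference agonist response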
BLA activ ctr = counter-screen for GALR2 agonists: beta-lactamase reporter activators; activation, % at 5.6 µM; AID 865; 460 tested, 10% active; CHO NFAT-bla reporter, beta-lactamase FRET activation; shares compounds with GALR2 ag;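 active = activation above the screen-wide mean activation plus 3 SD, cut at about 8% in these data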;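 note: 0% = DMSO with PBS wells and 100% = thapsigargin positive control wells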
* = called active by the depositor; / = not tested or not shown. This is a sample that favours compounds with a hit; in the whole collection about 1.8% have one here.

SMILES	GALR2 ag	Rev-RRE block	S1P2 agonist	GALR2 antag	S1P2 antag	EphB4 antag	GALR2 agon conf	BLA activ ctr
N#C/C(=C\c1c(N2CCCCCC2)nc2ccccn2c1=O)C(=O)NC1CCS(=O)(=O)C1 (centres undefined)	8.9*	/	/	-19.8	/	/	-0.2	-0.4
COC(=O)C1=CN(CC2CCCO2)C=C(C(=O)OC)C1c1ccccc1C(F)(F)F (centres undefined)	11.9*	5.1	10.9	-7.9	2.1	2.5	2.7	8.1
Cc1ccc(-c2cc(C(F)F)n3ncc(C(=O)Nc4ccc(S(=O)(=O)Nc5ccccc5C)cc4)c3n2)cc1	-1.8	4.7	-8.1	-5.0	11.6	3.0	/	/
N#Cc1c(-c2ccco2)nc(SCc2ccc(F)cc2)[nH]c1=O	-0.6	0.3	-1.4	-6.4	4.6	-2.8	/	/
CCOc1ccc(OCCSc2nc3ccccc3[nH]2)cc1	-2.8	2.6	-4.0	13.3	-2.9	-1.6	/	/
C/C(CC(=O)Nc1cccnc1)=N\NC(=O)C(=O)Nc1cccc(C)c1	-2.0	/	/	3.6	/	/	/	/
O=S(=O)(Nc1cc2nc3ccccc3nc2n1Cc1ccccc1)c1ccc(Cl)cc1	13.6*	/	/	17.6	/	/	4.6	1.2
CC1CN(Cc2cc(=O)[nH]c(C(C)C)n2)CC(C)O1 (centres undefined)	45.7*	3.7	-0.2	-10.6	-0.5	-2.5	-0.5	-0.4
c1ccc(-c2nc(CSc3n[nH]c(-c4cccs4)n3)cs2)cc1	-0.2	8.5	2.9	5.8	-9.0	4.3	/	/
CC(C)CCNC(=O)C1C2C=CC3(CN(Cc4ccccc4Cl)C(=O)C13)O2 (centres undefined)	-0.3	6.8	-2.3	12.8	22.4	2.9	/	/
CC(C)C(NC(=O)/C=C/c1cccc([N+](=O)[O-])c1)C(C)C	-1.5	/	/	4.5	/	/	/	/
O=C1CSC(=Nc2cc(Cl)ccc2Cl)N1	27.4*	10.7	-7.0	15.1	-0.8	2.8	-0.3	-1.4
CCCS(=O)(=O)c1snnc1C	14.0*	7.9	-3.5	-15.0	-5.0	-1.5	-0.6	0.3
CC1=C(C)CC(C(=O)NNC(=O)c2cccc(Cl)c2)C(C(=O)O)C1 (centres undefined)	8.2*	/	/	5.7	/	/	-1.0	-0.9
Cn1nc(OC(=O)Nc2ccc(F)cc2)cc1C(F)(F)F	62.3*	15.0	-6.5	-2.3	-1.7	5.0	-1.2	-2.5
CC(=O)c1ccc2c3c(cccc13)C(=O)N(c1c(C)nn(C)c1C)C2=O	20.4*	10.7	-3.3	-2.3	-9.3	-2.4	-0.6	-1.4
CCN(CC)C(=O)c1ccc2c3c(cccc13)C(=O)N(CCc1ccc(OC)c(OC)c1)C2=O	-1.1	/	/	-1.2	/	/	/	/
CC(NC(=O)Nc1ccc(Cl)c(Cl)c1)C(c1ccccc1)N1CCOCC1 (centres undefined)	8.7*	/	/	-17.7	/	/	6.4	25.1*
CC1(C)CC(=O)C=C(Nc2ccc(S(N)(=O)=O)cc2)C1	40.9*	4.9	-11.2	7.2	-13.4	-2.5	-0.8	-2.3
COc1cc(/C=C(\C#N)c2nc3ccccc3[nH]2)c([N+](=O)[O-])cc1OCc1ccccc1	-3.1	14.7	13.3	12.1	-13.4	-9.5	/	/
CC(=O)Nc1ccc(N2C(C(C)=O)=NN(c3ccccc3)C2c2cccs2)cc1 (centres undefined)	-2.7	1.8	-5.7	3.1	-2.4	4.1	/	/
CCC(CC)C(=O)NCCCN1CCOCC1	-1.0	/	/	-22.1	/	/	/	/
COc1ccc(C(NC(=O)/C=C/c2ccco2)c2ccc(OC)cc2)cc1	-0.9	/	/	15.0	/	/	/	/
O=C(CSc1nc2c([nH]c3ccccc32)c(=O)n1-c1cccc(Cl)c1)N1CCOCC1	13.4*	7.6	13.0	3.0	4.8	1.5	6.2	1.0
O=C(O)C(Cc1ccccc1)N1Cc2ccccc2C1=O (centres undefined)	10.7	5.6	-4.7	-2.8	-3.7	4.8	-0.9	-2.6
CC(=O)N1CC(=O)N=C1SCC(=O)Nc1nc(-c2ccccc2)c(-c2ccccc2)s1	-0.1	/	/	2.2	/	/	/	/
CN(C(=O)Nc1ccccc1)C1CCS(=O)(=O)C1 (centres undefined)	-1.0	4.2	-4.1	-6.7	-2.0	3.4	/	/
CCOc1cc(/C=C2/C(=O)N(c3ccccc3)N=C2C)ccc1OC(=O)c1ccco1	136.0*	-9.8	-3.3	7.1	-10.4	-4.3	-1.0	-2.9
